Data from article PMC8583780 (ChemMedChem, 2020).
Entries after “also recorded” stand apart in the source; their conditions may differ.

Key:
[1] = five Phase 1 study arms, including aged subjects; cited from earlier work
[2] = human Phase 1, even at the highest doses; cited from earlier work
human cathepsin K = target: T1, human cathepsin K (Homo sapiens, UniProt P43235); assay: Cathepsin K inhibition assay; format: biochemical; conditions: for CatK % Inhibition at 1 μM: 1 μM compound, three replicates; for inhibition at 1 µM: read-out: CatK % Inhibition at 1 μM
T1 sequence (P43235 115-329): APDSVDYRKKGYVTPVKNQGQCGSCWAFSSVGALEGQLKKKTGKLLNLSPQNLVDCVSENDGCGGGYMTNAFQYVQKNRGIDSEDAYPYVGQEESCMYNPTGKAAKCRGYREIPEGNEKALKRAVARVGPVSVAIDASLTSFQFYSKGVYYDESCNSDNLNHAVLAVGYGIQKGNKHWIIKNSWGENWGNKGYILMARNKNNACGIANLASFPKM

papain = target: T2, papain (Carica papaya, UniProt P00784); assay: Papain inhibition assay; format: biochemical; conditions: for Papain % Inhibition at 1 μM: 1 μM compound, three replicates; for inhibition at 1 µM: read-out: Papain % Inhibition at 1 μM
T2 sequence (P00784 134-345): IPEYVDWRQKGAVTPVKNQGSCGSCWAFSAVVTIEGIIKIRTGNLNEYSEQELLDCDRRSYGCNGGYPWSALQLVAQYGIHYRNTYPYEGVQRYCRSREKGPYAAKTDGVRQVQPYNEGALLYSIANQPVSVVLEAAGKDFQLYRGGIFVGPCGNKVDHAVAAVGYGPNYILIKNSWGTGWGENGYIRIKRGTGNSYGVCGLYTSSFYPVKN

human cathepsin B = human cathepsin B (Homo sapiens, UniProt P07858); assay: Cathepsin B inhibition assay; format: biochemical; conditions: for CatB % Inhibition at 1 μM: 1 μM compound, three replicates; for inhibition at 1 µM: read-out: CatB % Inhibition at 1 μM
human calpain-1 = target: T3, human calpain-1 (Homo sapiens, UniProt P07384); assay: Calpain-1 inhibition assay; format: biochemical; conditions: for Calpain-1 % Inhibition at 1 μM: 1 μM compound, three replicates, errors estimated <10%; for inhibition at 1 µM: read-out: Calpain-1 % Inhibition at 1 μM
T3 sequence (P07384 1-714): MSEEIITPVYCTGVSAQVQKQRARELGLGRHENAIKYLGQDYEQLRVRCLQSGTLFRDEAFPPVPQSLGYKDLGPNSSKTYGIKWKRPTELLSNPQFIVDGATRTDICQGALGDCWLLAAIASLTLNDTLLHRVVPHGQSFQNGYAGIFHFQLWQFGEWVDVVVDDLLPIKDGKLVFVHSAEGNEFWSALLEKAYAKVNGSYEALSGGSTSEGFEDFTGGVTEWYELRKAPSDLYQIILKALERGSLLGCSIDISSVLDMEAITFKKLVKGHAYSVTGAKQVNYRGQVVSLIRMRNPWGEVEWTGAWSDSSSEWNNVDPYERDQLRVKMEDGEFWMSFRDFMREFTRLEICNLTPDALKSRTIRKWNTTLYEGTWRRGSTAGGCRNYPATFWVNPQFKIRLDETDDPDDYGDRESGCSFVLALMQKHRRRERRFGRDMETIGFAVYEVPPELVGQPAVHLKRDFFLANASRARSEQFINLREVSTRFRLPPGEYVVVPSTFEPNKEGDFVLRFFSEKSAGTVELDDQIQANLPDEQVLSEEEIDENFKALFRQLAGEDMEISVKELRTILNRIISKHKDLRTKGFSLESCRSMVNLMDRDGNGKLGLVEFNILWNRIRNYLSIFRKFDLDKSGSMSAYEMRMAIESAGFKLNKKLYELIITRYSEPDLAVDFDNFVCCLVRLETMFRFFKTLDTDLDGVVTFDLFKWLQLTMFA
T3 sequence (P04632 1-268 partner): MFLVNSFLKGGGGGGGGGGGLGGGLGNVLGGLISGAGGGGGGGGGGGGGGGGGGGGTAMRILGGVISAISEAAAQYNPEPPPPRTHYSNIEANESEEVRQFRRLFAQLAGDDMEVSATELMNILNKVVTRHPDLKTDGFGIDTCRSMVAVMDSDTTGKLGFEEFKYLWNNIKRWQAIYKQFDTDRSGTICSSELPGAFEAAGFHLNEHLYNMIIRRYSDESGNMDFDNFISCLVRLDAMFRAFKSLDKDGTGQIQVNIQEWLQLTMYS

[3] = test system: scopolamine-induced cognitive deficit in mice; assay: Step-through passive avoidance; format: in vivo; conditions: scopolamine 1 mg/kg, drug 10 mg/kg i.p.
How it was run: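 Mice receive scopolamine 1 mg/kg in saline by i.p. injection 30 min before training, then test compound (10 mg/kg) or vehicle 20 min before training. During training, entry into the dark compartment delivers an electric shock. The read-out is the latency to enter the dark compartment.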

Row | SMILES | CatK % Inhibition at 1 μM (human cathepsin K) | Papain % Inhibition at 1 μM (papain) | CatB % Inhibition at 1 μM (human cathepsin B) | Calpain-1 % Inhibition at 1 μM (human calpain-1) | inhibition at 1 µM (human calpain-1) | other results
1 | O=C(NC1CC1)C(=O)C(Cc1ccccc1)NC(=O)[C@H]1CCC(=O)N1Cc1ccccc1 (stereo partly shown) [ABT-957, alicapistat] | – | – | – | – | – | Treatment-associated adverse events [1]: no treatment-associated adverse events were identified; Measured CSF concentrations [2]: 9 to 21 nM
2 | CCC(NC(=O)[C@H](CC(C)C)NC(=O)OCc1ccccc1)C(=O)C(=O)NCCCN1CCOCC1 (stereo partly shown) [AK-295] | 100% | 18.7% | 18.0% | 100% | – | Cathepsin K inhibition in words (human cathepsin K): potent inhibitor of cathepsin K
3 | CCCNC(=O)[C@H]1O[C@@H]1C(=O)N[C@H](C(=O)N1CCC[C@H]1C(=O)O)[C@@H](C)CC [CA-074] | 70.5% | 16.8% | 100% | 4.72% | – | –
4 | O=C(NCc1ccc(F)cc1)C(=O)[C@H](Cc1ccccc1)NC(=O)[C@H]1CCC(=O)N1Cc1ccccc1 [Compound 1c, (R)-1-benzyl-N-((S)-4-((4-fluorobenzyl)amino)-3,4-dioxo-1-phenylbutan-2-yl)-5-oxopyrrolidine-2-carboxamide] | – | – | – | – | 98.1% | inhibition at 1 µM (human cathepsin K): 13.5%; inhibition at 1 µM (papain): 15.2%; Memory restoration in STPA, in words [3]: restored cognitive function; also recorded: restored memory; inhibition at 1 µM (human cathepsin B): 11.4%; IC50 (human calpain-1): 78 ± 10 nM
5 | O=C(NCc1ccc(F)cc1)C(=O)[C@@H](Cc1ccccc1)NC(=O)[C@H]1CCC(=O)N1Cc1ccccc1 [Compound 1g, (R)-1-benzyl-N-((R)-4-((4-fluorobenzyl)amino)-3,4-dioxo-1-phenylbutan-2-yl)-5-oxopyrrolidine-2-carboxamide] | – | – | – | – | 31.8% | Calpain-1 potency in words (human calpain-1): greatly reduced potency
6 | CC(C)CCNC(=O)[C@H](CC(C)C)NC(=O)[C@H]1O[C@@H]1C(=O)O [Compound E-64c] | 100% | 97.6% | 99.3% | 86.0% | – | –
7 | CCOC(=O)[C@H]1O[C@@H]1C(=O)N[C@@H](CC(C)C)C(=O)NCCC(C)C [Compound E-64d] | – | – | – | – | – | Memory restoration in STPA, in words [3]: restore memory
8 | CC(C)(F)C[C@H](N[C@@H](c1ccc(-c2ccc(S(C)(=O)=O)cc2)cc1)C(F)(F)F)C(=O)NC1(C#N)CC1 [odanacatib] | – | – | – | – | 7.1% | inhibition at 1 µM (human cathepsin K): 99.8%; inhibition at 1 µM (papain): 14.7%; inhibition at 1 µM (human cathepsin B): 57.2%
